For assay [1], the target named is T1, Serine/threonine-protein kinase TAO2 (Rattus norvegicus) (UniProt Q9JLS3).
T1 sequence (whole entry): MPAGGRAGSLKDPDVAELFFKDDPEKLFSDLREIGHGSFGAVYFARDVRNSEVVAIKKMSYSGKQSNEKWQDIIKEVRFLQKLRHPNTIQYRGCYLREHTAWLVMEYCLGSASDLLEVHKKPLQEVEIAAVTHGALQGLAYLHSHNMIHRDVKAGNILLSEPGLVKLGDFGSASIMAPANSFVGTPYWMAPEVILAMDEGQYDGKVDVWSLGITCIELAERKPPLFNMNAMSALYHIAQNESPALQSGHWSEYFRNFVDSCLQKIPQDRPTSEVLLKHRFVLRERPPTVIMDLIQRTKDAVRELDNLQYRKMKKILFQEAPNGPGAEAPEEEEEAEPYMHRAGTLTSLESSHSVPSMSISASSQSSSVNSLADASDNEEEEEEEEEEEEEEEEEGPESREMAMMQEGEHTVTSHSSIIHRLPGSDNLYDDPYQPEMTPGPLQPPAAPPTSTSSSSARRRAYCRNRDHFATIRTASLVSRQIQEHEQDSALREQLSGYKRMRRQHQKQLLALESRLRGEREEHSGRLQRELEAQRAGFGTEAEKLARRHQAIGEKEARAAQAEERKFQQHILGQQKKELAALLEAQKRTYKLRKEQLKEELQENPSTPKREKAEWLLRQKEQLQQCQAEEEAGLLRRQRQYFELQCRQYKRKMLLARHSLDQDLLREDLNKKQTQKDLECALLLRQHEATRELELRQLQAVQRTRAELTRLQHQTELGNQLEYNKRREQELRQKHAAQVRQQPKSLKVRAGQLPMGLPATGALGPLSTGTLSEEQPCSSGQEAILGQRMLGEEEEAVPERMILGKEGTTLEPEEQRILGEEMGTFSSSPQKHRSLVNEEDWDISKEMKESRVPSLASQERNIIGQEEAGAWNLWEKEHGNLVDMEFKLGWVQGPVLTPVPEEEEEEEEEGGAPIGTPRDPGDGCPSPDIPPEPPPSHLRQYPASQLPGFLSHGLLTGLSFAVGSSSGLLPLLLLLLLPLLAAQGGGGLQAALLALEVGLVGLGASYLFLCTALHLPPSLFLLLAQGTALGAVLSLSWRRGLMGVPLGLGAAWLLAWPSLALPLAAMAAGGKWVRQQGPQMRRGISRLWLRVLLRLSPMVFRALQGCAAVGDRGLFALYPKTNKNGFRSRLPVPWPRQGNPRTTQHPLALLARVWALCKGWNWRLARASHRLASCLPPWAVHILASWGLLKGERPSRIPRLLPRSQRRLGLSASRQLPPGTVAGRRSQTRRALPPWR
Description: Binding affinity to rat TAOK2 (1 to 320 residues) expressed in Baculovirus/insect cell expression system assessed as change in melting temperature at 1 uM by SYPRO orange dye-based DSF analysis. In short, it runs like this: (§1)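 Differential scanning fluorimetry: each compound's melting-temperature shift (ΔTm, °C) was measured on the kinase protein. Compounds giving a TAOK2 ΔTm above 0.5 °C were also run against p38 and ASK1. Selectivity (ΔΔTm) was taken as the TAOK2 ΔTm minus the p38 or ASK1 ΔTm.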
(In general: Differential scanning fluorimetry follows unfolding on heating by fluorescence.)

Assay [2] deals with MAP kinase p38 (Homo sapiens) (UniProt O15264+Q15759+Q16539+P53778). Description: Binding affinity to p38 (unknown origin) assessed as change in melting temperature at 1 uM by SYPRO orange dye-based DSF analysis. Format: protein assay. In outline: as §1
For assay [3], the target named is T2, Mitogen-activated protein kinase kinase kinase 5 (Homo sapiens) (UniProt Q99683).
T2 sequence (whole entry): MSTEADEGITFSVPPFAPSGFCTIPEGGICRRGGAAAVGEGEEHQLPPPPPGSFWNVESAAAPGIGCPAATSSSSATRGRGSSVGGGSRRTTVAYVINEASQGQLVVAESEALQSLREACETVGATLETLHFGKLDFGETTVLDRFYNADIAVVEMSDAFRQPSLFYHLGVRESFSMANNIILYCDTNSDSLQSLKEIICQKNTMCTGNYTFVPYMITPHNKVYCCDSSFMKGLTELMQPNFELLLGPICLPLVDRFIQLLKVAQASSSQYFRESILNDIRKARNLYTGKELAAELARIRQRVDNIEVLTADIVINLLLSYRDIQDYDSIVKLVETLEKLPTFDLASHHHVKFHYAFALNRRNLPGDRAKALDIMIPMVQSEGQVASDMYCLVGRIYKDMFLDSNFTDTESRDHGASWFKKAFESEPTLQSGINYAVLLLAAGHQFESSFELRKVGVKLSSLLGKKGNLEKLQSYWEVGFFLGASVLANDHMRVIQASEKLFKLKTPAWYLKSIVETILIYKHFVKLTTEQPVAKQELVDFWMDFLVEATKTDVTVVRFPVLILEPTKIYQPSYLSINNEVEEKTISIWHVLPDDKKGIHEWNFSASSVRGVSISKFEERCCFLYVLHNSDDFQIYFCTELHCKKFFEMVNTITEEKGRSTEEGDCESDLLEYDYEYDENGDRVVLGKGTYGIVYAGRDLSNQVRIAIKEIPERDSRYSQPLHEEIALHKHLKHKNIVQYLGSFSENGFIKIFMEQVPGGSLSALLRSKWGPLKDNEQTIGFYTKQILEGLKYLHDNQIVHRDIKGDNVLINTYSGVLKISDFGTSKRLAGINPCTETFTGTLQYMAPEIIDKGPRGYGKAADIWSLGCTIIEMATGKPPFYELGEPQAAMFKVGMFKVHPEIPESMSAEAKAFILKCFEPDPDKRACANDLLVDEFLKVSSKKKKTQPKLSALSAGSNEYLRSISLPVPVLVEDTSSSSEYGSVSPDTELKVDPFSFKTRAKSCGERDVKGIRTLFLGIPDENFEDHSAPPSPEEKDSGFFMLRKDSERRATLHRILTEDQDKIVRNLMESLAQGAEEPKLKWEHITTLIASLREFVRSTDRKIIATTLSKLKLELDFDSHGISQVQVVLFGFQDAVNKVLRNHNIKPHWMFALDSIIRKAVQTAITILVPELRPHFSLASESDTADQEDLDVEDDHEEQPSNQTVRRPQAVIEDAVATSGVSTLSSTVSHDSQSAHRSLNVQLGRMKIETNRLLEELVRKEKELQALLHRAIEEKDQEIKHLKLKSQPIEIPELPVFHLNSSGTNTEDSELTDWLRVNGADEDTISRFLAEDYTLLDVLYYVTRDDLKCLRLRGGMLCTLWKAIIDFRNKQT
The experiment in a line: Binding affinity to ASK1 (unknown origin) assessed as change in melting temperature at 1 uM by SYPRO orange dye-based DSF analysis. In outline: as §1

Assay [4] concerns the target T3, Serine/threonine-protein kinase TAO2 (Rattus norvegicus, UniProt Q9JLS3).
T3 sequence (Q9JLS3 whole entry): T1 sequence (whole entry)
Description: Inhibition of rat TAOK2 (1 to 320 residues) expressed in Baculovirus/insect cell expression system assessed as remaining activity using MBP as substrate and [32P]ATP measured after 10 mins by Kinase-Glo assay.

On to `CCOCCCn1c(=S)[nH]c2cc(C(=O)NCC3COc4ccccc4O3)ccc2c1=O` (stereo not given), for which the ΔTm came out at 2 °C in assay [1], 2 °C in assay [2] and 2.1 °C in assay [3]. For the same compound, in assay [4], the 50% inhibitory concentration (IC50) fell in the range of 1.3 to 1.4 µM.
As to `CS(=O)(=O)c1ccc2nc(NC(=O)CCCOc3ccc(Cl)cc3)sc2c1`, the shift in melting temperature (ΔTm) in assay [1] is 1.3 °C; in assay [2] it was 2 °C; in assay [3], 1.2 °C.
With `c1cc2[nH]c3c(c2c2nonc12)CCCC3`, the ΔTm in assay [1] worked out at 1.2 °C; in assay [2], 2 °C; in assay [3], 0 °C. In addition, in assay [4], the half-inhibitory concentration (IC50) turned out to be 3 µM.
In the case of `CCC(=O)Nc1nc(C)c(-c2csc(Nc3cc(OC)ccc3OC)n2)s1`, the thermal shift (ΔTm) in assay [1] is 3 °C; in assay [2], 2.8 °C; in assay [3] it was 2.7 °C.
`O=C(NCC1COc2ccccc2O1)c1ccc(NC(=O)c2ccco2)cc1` (stereo not given): the figures for the ΔTm in assay [1], in assay [2] and in assay [3] were 1.6 °C, 2.2 °C and 1.2 °C, respectively. Besides, the IC50 in assay [4] turned out to be 2 µM.
As for `Cc1ccc(C(=O)CSc2nnc(-c3ccncc3)[nH]2)c(C)c1`, the thermal shift (ΔTm) in assay [1] is 0.7 °C; in assay [2], 0 °C; in assay [3], 0.4 °C. The IC50 in assay [4] came out at 5 µM.
Turning to `Cc1ccc(NCCCC(=O)N/N=C/c2cc(Br)cc(Br)c2O)cc1`, the ΔTm in assay [1] amounted to 1.6 °C; in assay [2] it was 1.3 °C; in assay [3], 1.2 °C. In addition, the IC50 in assay [4] worked out at 6 µM.
On to `O=C(O)c1cc(-c2ccc(-c3ccccc3[N+](=O)[O-])o2)nc2ccc3ccccc3c12`, for which the values for the shift in melting temperature (ΔTm) in assay [1], in assay [2] and in assay [3] were 2.2 °C, 1.5 °C and 1.7 °C, respectively. The 50% inhibitory concentration (IC50) in assay [4] worked out at 3 µM.

Broadly, the ΔTm is the change in melting temperature against a reference sample. For orientation: IC50 means the concentration needed to halve the response being measured.
